Key:
Vero = assay: Cytotoxicity against african green monkey Vero cells; format: cell-based; conditions: Chlorocebus sabaeus
[1] = Cmax in BALB/c mouse lung at 100 mg/kg administered via oral gavage after 0.25 to 24 hrs by LC-MS analysis; format: ADME, organism-based; set-up: dose 100 mg/kg, route oral
Method in brief: (§1)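 Female BALB/c mice (20 g), single oral gavage dose of 100 mg/kg. Cardiac blood and lungs taken at 0, 0.25, 0.5, 1, 2, 4, 8 and 24 h (n = 3 per time point). Plasma separated by centrifugation; lungs bead-beaten in water and supernatant recovered. Drug quantified by LC-MS/MS against an indole-2-carboxamide internal standard. Parameters derived by noncompartmental analysis.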

[2] = Stability in dog hepatocytes assessed as compound remaining at 1 uM after 2 hrs; format: ADME, cell-based, Canis lupus familiaris, Hepatocyte; conditions: read-out: Stability
Method in brief: (§2)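 Hepatocytes from human, mouse, rat or dog incubated with 1 μM starting concentration for 2 h; percent of parent compound remaining.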

Cytochrome P450 2D6 = Cytochrome P450 2D6 (Homo sapiens, UniProt P10635); assay: Inhibition of CYP2D6 (unknown origin); format: ADME
[3] = Permeability across apical to basolateral side in human Caco2 cells; format: ADME, cell-based; conditions: Caco-2, read-out: permeability
[4] = AUClast in BALB/c mouse lung at 100 mg/kg administered via oral gavage after 0.25 to 24 hrs by LC-MS analysis; format: ADME, organism-based; conditions: in vivo; method in brief: as §1
[5] = system: Mycobacterium tuberculosis; assay: Antimycobacterial activity against Mycobacterium tuberculosis H37Rv infected in BALB/c mouse model assessed as reduction in CFU counts in lung at 100 mg/kg administered daily via oral gavage for 5 days per week measured after 14 days post dosage relative to control; format: functional
Method in brief: (§3)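 Female BALB/c mice, 4-6 weeks old, aerosol-infected with H37Rv (about 10^3 CFU); five mice taken on day 1 for lung implantation CFU. From day 1, 12.5, 25, 50 or 100 mg/kg in 0.5% carboxymethylcellulose by daily oral gavage, 5 days/week. Ethambutol 100 mg/kg as positive control, untreated infected mice as negative, 5 mice per group. Lung homogenates plated on 7H11 selective agar on days 14 and 28.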

[6] = molecular target: T1, Aryl hydrocarbon receptor (Homo sapiens, UniProt P35869); assay: Transactivation of AhR (unknown origin) assessed as upregulation of CYP1A2 at 0.1 to 1 microg/ml; format: ADME
T1 sequence (P35869 whole entry): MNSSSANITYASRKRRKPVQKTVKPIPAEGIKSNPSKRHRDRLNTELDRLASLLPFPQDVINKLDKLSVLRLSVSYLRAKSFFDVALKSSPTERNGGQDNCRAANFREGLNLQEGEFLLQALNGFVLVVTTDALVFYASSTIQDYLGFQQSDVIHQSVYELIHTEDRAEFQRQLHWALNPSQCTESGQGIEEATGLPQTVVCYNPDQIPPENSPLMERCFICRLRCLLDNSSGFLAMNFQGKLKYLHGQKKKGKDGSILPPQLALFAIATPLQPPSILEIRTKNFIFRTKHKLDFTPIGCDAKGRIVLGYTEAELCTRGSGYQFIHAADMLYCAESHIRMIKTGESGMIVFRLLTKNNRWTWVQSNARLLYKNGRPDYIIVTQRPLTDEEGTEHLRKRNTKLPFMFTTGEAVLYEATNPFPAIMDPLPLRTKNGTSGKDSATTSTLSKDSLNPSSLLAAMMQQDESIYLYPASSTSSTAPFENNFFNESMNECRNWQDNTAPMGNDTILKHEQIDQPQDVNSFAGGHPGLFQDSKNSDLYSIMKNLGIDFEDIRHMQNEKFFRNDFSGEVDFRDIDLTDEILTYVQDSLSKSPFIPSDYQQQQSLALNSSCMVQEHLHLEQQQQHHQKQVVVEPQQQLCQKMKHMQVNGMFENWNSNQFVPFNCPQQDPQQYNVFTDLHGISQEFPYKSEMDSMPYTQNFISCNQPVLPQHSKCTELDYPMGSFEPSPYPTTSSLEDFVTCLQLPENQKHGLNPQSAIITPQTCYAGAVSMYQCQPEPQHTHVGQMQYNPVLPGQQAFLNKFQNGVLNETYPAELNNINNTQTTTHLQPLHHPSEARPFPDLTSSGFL
Method in brief: (§4)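 Nuclear receptor reporter-gene induction assay, with reporters coupled to PXR, CAR or AhR. Compound was tested at 0.1–1, 3 and 8 μg/mL. Positive controls were rifampin for PXR, CITCO for CAR and 3-methylcholanthrene for AhR.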

[7] = Stability in rat hepatocytes assessed as compound remaining at 1 uM after 2 hrs; format: ADME, cell-based, Hepatocyte; conditions: read-out: Stability; method in brief: as §2
[8] = Permeability across basolateral to apical side in human Caco2 cells; format: ADME, cell-based; conditions: Caco-2, read-out: permeability
[9] = AUClast in BALB/c mouse plasma at 100 mg/kg administered via oral gavage after 0.25 to 24 hrs by LC-MS analysis; format: ADME, organism-based; set-up: dose 100 mg/kg, time 0.25-24 hr, route oral; method in brief: as §1
[10] = Cmax in BALB/c mouse plasma at 100 mg/kg administered via oral gavage after 0.25 to 24 hrs by LC-MS analysis; format: ADME, organism-based; set-up: dose 100 mg/kg, route oral; method in brief: as §1
[11] = Stability in mouse hepatocytes assessed as compound remaining at 1 uM after 2 hrs; format: ADME, cell-based, Hepatocyte; conditions: read-out: Stability; method in brief: as §2
[12] = Mutagenicity in Salmonella typhimurium TA100; format: toxicity; conditions: salmonella enterica subsp. enterica serovar typhimurium
[13] = system: Mycobacterium tuberculosis; assay: Antimycobacterial activity against Mycobacterium tuberculosis H37Rv infected in BALB/c mouse model assessed as reduction in CFU counts in lungs administered daily via oral gavage for 5 days per week measured after 14 to 28 days post dosage relative to control; format: functional, organism-based; method in brief: as §3
[14] = molecular target: T2, Nuclear receptor subfamily 1 group I member 2 (Homo sapiens, UniProt O75469); assay: Transactivation of PXR (unknown origin) assessed as upregulation of CYP3A4 at 3 to 8 microg/ml; format: ADME; method in brief: as §4
T2 sequence (O75469 whole entry): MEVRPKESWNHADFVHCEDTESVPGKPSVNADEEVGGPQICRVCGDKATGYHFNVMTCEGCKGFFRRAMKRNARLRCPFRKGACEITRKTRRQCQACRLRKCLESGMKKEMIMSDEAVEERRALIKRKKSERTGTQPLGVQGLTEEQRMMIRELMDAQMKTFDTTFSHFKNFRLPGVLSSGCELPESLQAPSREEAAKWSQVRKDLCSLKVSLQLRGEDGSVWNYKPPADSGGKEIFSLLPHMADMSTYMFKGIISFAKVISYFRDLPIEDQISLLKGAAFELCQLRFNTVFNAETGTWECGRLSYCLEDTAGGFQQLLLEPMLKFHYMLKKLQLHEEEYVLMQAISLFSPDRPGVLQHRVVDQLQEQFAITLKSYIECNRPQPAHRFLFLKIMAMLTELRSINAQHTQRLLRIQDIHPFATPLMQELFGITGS

[15] = Tmax in BALB/c mouse lung at 100 mg/kg administered via oral gavage after 0.25 to 24 hrs by LC-MS analysis; format: ADME, organism-based
Method in brief: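 Female BALB/c mice (20 g) got a single 100 mg/kg oral gavage dose. Three animals were sacrificed per time point at 0, 0.25, 0.5, 1, 2, 4, 8 and 24 h. Cardiac blood was spun at 12 000g, 4 °C for plasma. Lungs were bead-beaten in water and the supernatant taken. Both matrices were quantified by LC-MS/MS with an indole-2-carboxamide internal standard. Parameters came from noncompartmental analysis.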

[16] = molecular target: T2, Nuclear receptor subfamily 1 group I member 2; assay: Transactivation of PXR (unknown origin) assessed as upregulation of CYP3A4 at 0.1 to 1 microg/ml; format: ADME; method in brief: as §4

Chain of Cytochrome P450 2D6 (P10635 whole entry): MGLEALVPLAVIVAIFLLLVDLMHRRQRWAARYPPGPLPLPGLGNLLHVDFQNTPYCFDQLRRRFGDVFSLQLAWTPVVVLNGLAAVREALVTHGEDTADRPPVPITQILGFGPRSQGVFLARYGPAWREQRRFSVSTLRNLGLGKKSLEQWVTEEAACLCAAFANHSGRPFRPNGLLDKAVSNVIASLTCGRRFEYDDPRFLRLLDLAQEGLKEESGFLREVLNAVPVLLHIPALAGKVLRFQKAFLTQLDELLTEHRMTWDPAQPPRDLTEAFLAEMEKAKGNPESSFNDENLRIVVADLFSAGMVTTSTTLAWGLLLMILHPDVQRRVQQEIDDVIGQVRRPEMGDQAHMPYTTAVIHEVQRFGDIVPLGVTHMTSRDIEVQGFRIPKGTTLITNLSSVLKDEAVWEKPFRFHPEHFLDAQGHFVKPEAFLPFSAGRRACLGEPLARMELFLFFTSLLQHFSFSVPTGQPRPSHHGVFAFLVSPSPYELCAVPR

## C[C@@H]1[C@H]2C[C@@H](C[C@H]1NC(=O)c1cc3c(F)cc(F)cc3[nH]1)C2(C)C
Vero
  IC50: ≥ 192 µM
[1]
  Cmax: 3500 ng/g
[2]
  remaining at 2 h, 1 µM: 18%
Cytochrome P450 2D6
  inhibition (INH): 36.6%
[3]
  Papp A→B: 1.9 nm/s
[4]
  AUClast: 51 µg·h/g
[5]
  Activity: 1.71 log10CFU
[6]
  Activity: Not Active
[7]
  remaining at 2 h, 1 µM: 0.7%
[8]
  Papp B→A: 2.5 nm/s
[9]
  AUC(0-t): 18.9 µg·h/mL
[10]
  Cmax: 1.71 µg/mL
[11]
  remaining at 2 h, 1 µM: 15%
[12]
  Activity: Non-Toxic
[13]
  Activity: Dose-dependent effect
[14]
  Activity: Active
[15]
  Tmax: 4 h
[16]
  Activity: Not Active

Source: ChEMBL document CHEMBL4477209, “Indole-2-carboxamide-based MmpL3 Inhibitors Show Exceptional Antitubercular Activity in an Animal Model of Tuberculosis Infection” (J Med Chem, 2016)
